MrgX1 antag – antagonists of human MrgX1 receptor | AID 588676 | MRGX1-HEK293 calcium flux, Fluo-4, BAM8-22 antagonism; hits give low values | Q96LB2 | B-score at 10 µM | actives 1.3% (n = 310,000);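 active = calcium-response B-score plate-corrected more than 3 library SD below zero, starting fluorescence within 5 deviations, no agonist response on first addition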;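 also: peak minus trough fluorescence over baseline after final BAM8-22 challenge near maximal dose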
MrgX1 agonist – agonists of human MrgX1 receptor. Q96LB2. MrgX1-HEK293 cells, Fluo-4 calcium fluorescence, agonist mode; hits give high values. B-score at 10 µM. actives 0.44% (n = 310,000);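 active = calcium response B-score plate-corrected fluorescence ratio at least 3 library SD, with starting fluorescence B-score inside 5 SD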
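Material – MrgX1-expressing HEK293 cells · Input – 15,000 cells seeded per well · Dosing – compound as first of three additions · Times – overnight seeding, then 1 h dark dye loading · Measured by – kinetic Fluo-4 NW fluorescence of intracellular calcium · Read-out – B-scored fluorescence response ratio · Benchmarks – positive and negative control wells on each plate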
RGS4 act – RGS4 potentiation or activation | HEK293 M3R/inducible RGS4, carbachol calcium flux Fluo4; hits give low values | B-score at 10 µM | actives 0.92% (n = 310,000) | AID 463111;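 active = B-score of the integrated calcium signal more than 4 SD below the library mean, with starting fluorescence not abnormally high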;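 also: negative B-score means reduced calcium response which marks RGS4 activation or potentiation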
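Detection: kinetic calcium fluorescence imaging with Fluo4-AM dye, 2 µM / Material: HEK293 cells with stable M3R and inducible RGS4 / Schedule: recording 10 s baseline at 1 Hz, 100 s post-agonist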
MrgX1 PAM – allosterically activates human MrgX1 receptor signaling; Q96LB2; MrgX1-HEK293, Fluo-4 calcium flux, FDSS; hits give high values; B-score at 10 µM; actives 0.63% (n = 310,000); AID 588675;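 active = plate-corrected calcium response at least 3 library SD above typical, normal starting fluorescence, not activating the receptor alone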;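 also: compound read alongside a low EC10 to EC30 dose of BAM8-22 agonist; peak minus trough fluorescence over baseline measured at the second addition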
RGS4 block – inhibitors of human RGS4; B-score at 10 µM; P49798; actives 0.45% (n = 310,000); HEK293 M3R/RGS4 inducible, Fluo-4 calcium flux; hits give high values; triggered by carbachol at its EC20;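 active = B-score, a plate-corrected calcium signal, over three deviations above library mean, with baseline fluorescence within five deviations of library mean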;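 also: RGS4 expression induced by doxycycline in cells with stable M3 receptor; B-score is computed from the integrated fluorescence ratio over baseline after carbachol; higher B-score means a larger calcium signal and so more RGS4 inhibition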
Target sequence (P49798 whole entry, looked up): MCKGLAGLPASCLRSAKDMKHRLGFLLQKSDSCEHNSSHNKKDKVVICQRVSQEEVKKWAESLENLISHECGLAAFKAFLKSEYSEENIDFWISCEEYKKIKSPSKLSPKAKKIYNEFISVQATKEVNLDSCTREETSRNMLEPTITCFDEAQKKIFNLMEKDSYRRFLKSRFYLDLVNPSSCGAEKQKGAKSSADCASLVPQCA
PHOSPHO1 inh – inhibitors of human PHOSPHO1 phosphatase; Q8TCT1; recombinant PHOSPHO1, absorbance phosphatase assay; inhibition, % at 13.3 µM; actives 1.1% (n = 290,000); AID 1565; in the data active = inhibition above about 60%
Target sequence (Q8TCT1 whole entry, looked up): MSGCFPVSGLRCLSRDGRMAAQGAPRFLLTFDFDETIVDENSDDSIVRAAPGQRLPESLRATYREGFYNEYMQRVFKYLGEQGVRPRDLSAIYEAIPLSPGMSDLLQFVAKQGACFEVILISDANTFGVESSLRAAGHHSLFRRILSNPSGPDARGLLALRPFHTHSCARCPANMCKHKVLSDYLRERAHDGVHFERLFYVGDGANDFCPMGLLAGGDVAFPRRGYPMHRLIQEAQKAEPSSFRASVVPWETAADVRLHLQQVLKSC
RGS4 activ val – RGS4 activation, validation assay; shares compounds with RGS4 act; HEK293 M3R/RGS4 inducible, carbachol calcium flux Fluo4; inhibition, % at 10 µM; actives 89% (n = 1,100);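 active = inhibition above 3 SD of the buffer control wells, cut at about 41% in these data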;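 also: signal is the integrated peak-minus-minimum Fluo4 fluorescence over baseline ratio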
M3R Ca counter – RGS4 activator counter-screen hit in non-induced cells; shares compounds with RGS4 act; HEK293 M3R non-induced RGS4, Fluo4 calcium flux; after carbachol challenge at its EC90; inhibition, % at 10 µM; actives 82% (n = 1,100); AID 602283;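 active = inhibition exceeding 3 SD of buffer-only control wells, cut at about 26% in these data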;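 also: percent drop in integrated peak-minus-baseline over baseline Fluo4 ratio after carbachol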
Active calls of the source: *; i = inactive; . = no result given. Most compounds without a hit are left out; they make up all but 4.5% or so of the library.

SMILES | MrgX1 antag | MrgX1 agonist | RGS4 act | MrgX1 PAM | RGS4 block | PHOSPHO1 inh | RGS4 activ val | M3R Ca counter
O=C(NCc1ccc2c(c1)OCO2)c1ccc(C2SCC(=O)N2Cc2ccco2)cc1 (stereo not drawn) | i | i | -7.7* | i | i | -20 | 71* | 84*
Cc1ccc(C(C)C)c(OCCCNCc2cccnc2)c1 | i | i | -8.7* | i | i | 44 | 92* | 60*
COc1ccccc1CCC(=O)N(Cc1ccccc1)c1c(N)n(Cc2ccccc2)c(=O)[nH]c1=O | i | i | i | i | i | 28 | . | .
CN(C)NC(=S)NC1CC2CCC1C2 (stereo not drawn) | i | i | i | i | i | 32 | . | .
COC(=O)c1cc2nc(-c3ccccc3)cc(C)n2n1 | i | i | i | i | i | -5 | . | .
CCN(CC)S(=O)(=O)c1ccc(N2CCc3ccccc3C2)nc1 | i | i | -10* | i | i | 43 | 60* | 84*
CCn1c(=NC(=O)C2COc3ccccc3O2)sc2c(OC)ccc(OC)c21 (stereo not drawn) | i | i | i | i | i | 24 | . | .
O=C(CCC1CCCN(C2C3CC4CC(C3)CC2C4)C1)NCc1ccc(F)c(F)c1 (stereo not drawn) | i | i | -7.7* | i | i | 54 | 81* | 45*
CC(C)=NOCC(=O)Nn1c(COc2c(C)cccc2C)nc2ccccc2c1=O | i | i | i | i | i | 31 | . | .
COc1cccc(OCCn2cc(C(=O)c3ccco3)c3ccccc32)c1 | i | i | -11* | i | i | 24 | 90* | 50*
CCC(C)Sc1nc2c(c(=O)[nH]c(=O)n2C)n1Cc1ccc(Cl)cc1 (stereo not drawn) | i | i | i | i | i | 2 | . | .
Cc1ccc(-c2csc(NC(=O)CCNC(=O)c3ccc(Cl)cc3)n2)cc1 | i | i | i | i | i | 42 | . | .
C=CCSc1nc2c(c(C3CC=CCC3)c1C#N)CCC2 (stereo not drawn) | i | i | i | i | i | 0 | . | .
Cc1ccc(S(=O)(=O)N2CCCCC2C(=O)O)s1 (stereo not drawn) | i | i | i | i | i | 42 | . | .
COc1cc(C2NC(=O)NC(O)(C(F)(F)F)C2C(=O)c2ccc(Cl)cc2)ccc1O (stereo not drawn) | i | i | . | i | . | 41 | . | .
CCN=C1SC(C(=O)Nc2cccc(Br)c2)CC(=O)N1CC (stereo not drawn) | i | i | -7.8* | i | i | 1 | 56* | 84*
COc1ccc(C)cc1S(=O)(=O)N1CCN(C(=O)c2ncoc2-c2ccc(C)cc2)CC1 | i | i | -8.2* | i | i | 4 | 82* | 32*
COc1cc(C2CC(=O)N3CN(Cc4ccco4)CSC3=C2C#N)ccc1OCc1ccccc1 (stereo not drawn) | i | i | i | i | i | 41 | . | .
Cc1ccc(C)c(OCC(=O)N2CCc3ccccc3C2)c1 | i | i | -7.7* | i | i | 38 | 56* | 84*
Cc1ccc(/C=C/C(O)=C2/C(=O)N(C)C3(C)CC2c2ccccc2O3)cc1 (stereo not drawn) | i | i | -8* | i | i | 6 | 73* | 84*
CCOC(=O)c1nnn(-c2nonc2-n2cccc2)c1CN1CCC(C)CC1 | i | i | -8* | i | i | 20 | 72* | 0
Cn1c(COc2ccccc2)nnc1SCc1nc2ccccc2[nH]1 | i | i | i | i | i | 36 | . | .
CC(=O)Nc1ccc(-c2ccc(NC(C)=O)cc2)cc1 | i | i | i | i | i | 8 | . | .
O=C(NCc1ccco1)C1CCCN1C(=O)Nc1ccccc1 (stereo not drawn) | i | i | i | i | i | -5 | . | .
Cc1ccc(Cl)cc1N1CCN(C(=O)CCCn2c(=O)c3cccn3c3cccnc32)CC1 | i | i | -7.9* | i | i | 1 | 84* | 50*
